In ChEMBL document CHEMBL1153905, “Functionalized 3-benzylidene-indolin-2-ones: inducers of NAD(P)H-quinone oxidoreductase 1 (NQO1) with antiproliferative activity” (Bioorg Med Chem, 2009):

Legend:
[1] = Cytotoxicity against mouse Hepa-1c1c7 cells after 48 hrs by MTT assay; type: cell-based; details: hepa-1c1c7, 48 h
Method in brief: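 Murine hepatoma cells in α-MEM with 10% heat- and charcoal-treated fetal calf serum, passages 6–17; MTT read-out as for the cancer lines but with 48 h compound exposure. Highest concentration tested 25 µM. IC50 from survival-versus-concentration curve; mean and SD, n = 3.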

[2] = molecular target: NAD(P)H dehydrogenase [quinone] 1 (Mus musculus) (UniProt Q64669); experiment: Induction of NQO1 activity in mouse Hepa-1c1c7 cells assessed as induction ratio at 5 uM after 48 hrs by MTT assay relative to control; type: cell-based
Sequence of NAD(P)H dehydrogenase [quinone] 1 (Mus musculus) (Q64669 whole entry): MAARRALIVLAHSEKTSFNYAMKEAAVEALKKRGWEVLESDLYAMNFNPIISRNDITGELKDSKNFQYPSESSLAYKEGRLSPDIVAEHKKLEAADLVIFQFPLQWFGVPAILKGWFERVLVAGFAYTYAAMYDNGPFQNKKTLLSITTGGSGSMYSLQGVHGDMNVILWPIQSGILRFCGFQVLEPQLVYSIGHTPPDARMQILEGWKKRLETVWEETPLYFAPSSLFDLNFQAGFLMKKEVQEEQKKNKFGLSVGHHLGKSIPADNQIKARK
Method in brief: (§1)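 Hepa1c1c7 cells, 10,000 per well, 24 h, were then treated 48 h (DMSO ≤0.5%). Digitonin/EDTA lysates were assayed for menadione-dependent MTT-formazan formation using a G6P/G6PDH NADPH-generating mix with FAD at pH 7.4. The reaction ran 5 min, was stopped with dicoumarol, and read at A590. Degree of induction = (A test − blank)/(A control − blank). Ratios were read off the induction–concentration plot at the EROD test concentration.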

CYP1A1 [3] = molecular target: T1, CYP1A1 (Mus musculus, UniProt P00184); experiment: Induction of CYP1A1 activity in mouse Hepa-1c1c7 cells assessed as induction ratio at 5 uM after 48 hrs by EROD assay relative to control; type: ADME, cell-based
T1 sequence (P00184 whole entry): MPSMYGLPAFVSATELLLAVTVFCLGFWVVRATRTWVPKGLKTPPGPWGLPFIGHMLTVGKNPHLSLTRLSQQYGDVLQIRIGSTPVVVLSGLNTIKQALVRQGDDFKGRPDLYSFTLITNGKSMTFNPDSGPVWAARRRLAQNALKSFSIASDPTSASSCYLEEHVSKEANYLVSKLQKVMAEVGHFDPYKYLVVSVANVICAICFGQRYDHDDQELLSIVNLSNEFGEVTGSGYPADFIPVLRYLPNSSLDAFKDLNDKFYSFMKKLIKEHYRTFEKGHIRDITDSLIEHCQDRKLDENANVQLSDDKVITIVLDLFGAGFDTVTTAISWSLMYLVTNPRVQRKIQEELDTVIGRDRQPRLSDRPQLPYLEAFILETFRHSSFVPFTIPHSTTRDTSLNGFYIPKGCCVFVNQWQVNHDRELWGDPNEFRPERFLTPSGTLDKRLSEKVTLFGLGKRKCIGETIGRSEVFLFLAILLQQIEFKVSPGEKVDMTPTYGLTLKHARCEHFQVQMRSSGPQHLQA
Method in brief: (§2)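 Hepa1c1c7 cells were seeded at 10,000 per well and grown 24 h. They were then exposed 48 h to compound (final DMSO 0.5% v/v) at about 4 × the NQO1 CD. After a PBS wash, cells got 5 µM 7-ethoxyresorufin plus 2 mM salicylamide in medium, 37 °C, 40 min. Resorufin was read at ex 530/em 590 nm, corrected for compound fluorescence. Ratio = (F treated − blank)/(F DMSO control − blank); mean ± SD, n = 3.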

CYP1A1 [4] = molecular target: T1, CYP1A1; experiment: Induction of CYP1A1 activity in mouse Hepa-1c1c7 cells assessed as induction ratio at 20 uM after 48 hrs by EROD assay relative to control; type: ADME, cell-based; method in brief: as §2
[5] = molecular target: NAD(P)H dehydrogenase [quinone] 1 (Mus musculus) (UniProt Q64669); experiment: Induction of NQO1 activity in mouse Hepa-1c1c7 cells assessed as induction ratio at 20 uM after 48 hrs by MTT assay relative to control; type: cell-based; method in brief: as §1
CYP1A1 [6] = molecular target: T1, CYP1A1; experiment: Induction of CYP1A1 activity in mouse Hepa-1c1c7 cells assessed as induction ratio at 2.5 uM after 48 hrs by EROD assay relative to control; type: ADME, cell-based; method in brief: as §2
[7] = molecular target: NAD(P)H dehydrogenase [quinone] 1 (Mus musculus) (UniProt Q64669); experiment: Induction of NQO1 activity in mouse Hepa-1c1c7 cells assessed as induction ratio at 2.5 uM after 48 hrs by MTT assay relative to control; type: cell-based; method in brief: as §1
[8] = molecular target: NAD(P)H dehydrogenase [quinone] 1 (Mus musculus) (UniProt Q64669); experiment: Induction of NQO1 activity in mouse Hepa-1c1c7 cells assessed as induction ratio at 1 uM after 48 hrs by MTT assay relative to control; type: cell-based; method in brief: as §1
CYP1A1 [9] = molecular target: T1, CYP1A1; experiment: Induction of CYP1A1 activity in mouse Hepa-1c1c7 cells assessed as induction ratio at 1 uM after 48 hrs by EROD assay relative to control; type: ADME, cell-based
Method in brief: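 About 10,000 Hepa1c1c7 cells/well cultured 24 h, then compound (0.5% DMSO final) for 48 h, at roughly 4 × the concentration doubling NQO1 activity. After PBS wash, cells given 5 µM 7-ethoxyresorufin plus 2 mM salicylamide, 37 °C, 40 min; resorufin fluorescence ex 530/em 590 nm, corrected for compound fluorescence. Ratio = (treated − blank)/(DMSO control − blank); mean ± SD, n = 3.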

CYP1A1 [10] = molecular target: T1, CYP1A1; experiment: Induction of CYP1A1 activity in mouse Hepa-1c1c7 cells assessed as induction ratio at 7.5 uM after 48 hrs by EROD assay relative to control; type: ADME, cell-based; method in brief: as §2
[11] = molecular target: NAD(P)H dehydrogenase [quinone] 1 (Mus musculus) (UniProt Q64669); experiment: Induction of NQO1 activity in mouse Hepa-1c1c7 cells assessed as induction ratio at 7.5 uM after 48 hrs by MTT assay relative to control; type: cell-based; method in brief: as §1

Ratio [2] | fold induction at 48 h, 5 µM (CYP1A1 [3]) | SMILES | IC50 [1] [µM] | further results
4 | 1.32 | COc1cc(/C=C2/C(=O)Nc3ccccc32)ccc1O | 14.6 | –
4.78 | 1.18 | COc1cccc(/C=C2/C(=O)N(C)c3ccccc32)c1 | > 25 | –
2.64 | 1.08 | COc1ccc(/C=C2/C(=O)N(C)c3ccccc32)cc1O | 15.5 | –
3.94 | 1.11 | O=C1Nc2ccccc2/C1=C\c1cccc(O)c1 | > 25 | –
4.5 | 1.04 | COc1ccc(/C=C2/C(=O)Nc3ccccc32)cc1 | > 25 | –

The next lines start with the compound.

SMILES | Ratio [2] | fold induction at 48 h, 5 µM (CYP1A1 [3]) | IC50 [1] [µM] | further results
O=C1Nc2ccccc2/C1=C\c1ccc(F)cc1 | – | – | > 25 | fold induction at 48 h, 20 µM (CYP1A1 [4]): 1.64; Ratio [5]: 5.69
COc1ccc(/C=C2/C(=O)Nc3ccccc32)c(O)c1 | – | – | > 25 | fold induction at 48 h, 2.5 µM (CYP1A1 [6]): 2.35; Ratio [7]: 3.59
O=C1Nc2ccccc2/C1=C\c1ccncc1 | – | – | > 25 | fold induction at 48 h, 20 µM (CYP1A1 [4]): 1.01; Ratio [5]: 2.08
O=C1Nc2ccccc2/C1=C\c1ccccc1 | 5.13 | 1.01 | > 25 | –
COc1cccc(/C=C2/C(=O)Nc3cc(F)ccc32)c1 | – | – | 9.8 | Ratio [8]: 3.21; fold induction at 48 h, 1 µM (CYP1A1 [9]): 1.25
O=C1Nc2ccccc2/C1=C\c1ccccc1O | – | – | > 25 | fold induction at 48 h, 20 µM (CYP1A1 [4]): 1.02; Ratio [5]: 3.35
COc1ccc(/C=C2/C(=O)Nc3cc(Cl)ccc32)cc1O | – | – | > 25 | Ratio [8]: 5.09; fold induction at 48 h, 1 µM (CYP1A1 [9]): 2.33
COc1cccc(/C=C2/C(=O)Nc3ccc(Cl)cc32)c1 | – | – | 17.5 | fold induction at 48 h, 2.5 µM (CYP1A1 [6]): 1.32; Ratio [7]: 4.34
COc1cccc(CC2C(=O)Nc3ccccc32)c1 (configuration not stated) | – | – | > 25 | fold induction at 48 h, 20 µM (CYP1A1 [4]): 1.78; Ratio [5]: 2.23
COc1ccccc1/C=C1/C(=O)Nc2ccccc21 | – | – | > 25 | Ratio [8]: 4.03; fold induction at 48 h, 1 µM (CYP1A1 [9]): 2.48
Cc1ccc(/C=C2/C(=O)Nc3ccccc32)cc1 | – | – | > 25 | fold induction at 48 h, 7.5 µM (CYP1A1 [10]): 1.07; Ratio [11]: 3.05
Cc1cccc(/C=C2/C(=O)Nc3ccccc32)c1 | – | – | > 25 | Ratio [8]: 4.04; fold induction at 48 h, 1 µM (CYP1A1 [9]): 1.08
Cc1ccc(CC2C(=O)Nc3ccccc32)cc1 (configuration not stated) | – | – | > 25 | –
